2 compounds from PMC4488387 (Nature methods, 2015) can be followed below.

The target of assay [1] is T1, Nluc-A1 receptor (Homo sapiens, UniProt P30542).
T1 sequence (P30542 2-326 limits assumed): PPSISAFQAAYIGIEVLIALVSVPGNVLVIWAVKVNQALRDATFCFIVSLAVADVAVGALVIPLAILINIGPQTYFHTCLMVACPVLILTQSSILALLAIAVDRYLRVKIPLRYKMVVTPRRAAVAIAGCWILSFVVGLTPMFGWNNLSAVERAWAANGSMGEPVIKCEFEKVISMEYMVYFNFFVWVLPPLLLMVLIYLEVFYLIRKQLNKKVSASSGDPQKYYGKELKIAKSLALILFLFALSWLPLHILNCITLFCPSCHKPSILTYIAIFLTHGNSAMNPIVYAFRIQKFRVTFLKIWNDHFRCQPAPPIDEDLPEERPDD
Kind of assay: NanoBRET saturation binding, HEK293 cells stably expressing Nluc-A1. The conditions noted are these: Nluc-A1, concentrations up to 500 nM, non-specific 1 μM DPCPX.

Assay [2] concerns the target T1, Nluc-A1 receptor. Kind of assay: NanoBRET association kinetics of CA200645 binding. Conditions: read-out: KD from kinetics (koff/kon); Nluc-A1, room temperature, 60 min, n=3. The method, boiled down:
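Stable single-cell-cloned HEK293 Nluc-A1 cells were seeded 24 h ahead. Medium was replaced with HBSS containing 10 uM furimazine and equilibrated 15 min in the reader. The fluorescent ligand was then added at several concentrations, and each well was read once per min for 60 min.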
(In general: BRET reads energy transfer from a luciferase to a nearby fluorophore.)

Turning to `COc1ccc(-n2nc3c(NC(=O)CCC(=O)NCCOCCOCCNC(=O)CCCCCNC(=O)COc4ccc(/C=C/C5=[N+]6C(=Cc7ccc(-c8cccs8)n7[B-]6(F)F)C=C5)cc4)nc4ccccc4n3c2=O)cc1` [AV039], in assay [1], the “saturable specific BRET signal” value is recorded as “did not detect a saturable specific BRET signal”.

Consider CA200645, for which, in assay [2], the Kd came out at 20.4 ± 6.9 nM.
